The values that follow come from ChEMBL document CHEMBL4270541, “Synthesis and antimicrobial evaluation of amino sugar-based naphthoquinones and isoquinoline-5,8-diones and their halogenated compounds” (Eur J Med Chem, 2018).

≈ marks a conversion by molar mass, not a printed value. Calls of active or inactive are those of the source. The rule behind the calls is not given here.

The subject of data set [1] is Staphylococcus aureus. In words: Bactericidal activity against methicillin-resistant Staphylococcus aureus BMB9393 at 256 ug/ml incubated for 24 hrs followed by transfer of microbial suspension to agar plates and measured after 24 hrs post transfer by resazurin dye-based colorimetric analysis. In kind it is functional, organism-based. The method, boiled down:
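From MIC wells with no visible growth, 10 µL is transferred to agar plates and incubated 24 h at 37°C. MBC is the minimum concentration inhibiting 99.9% of growth. […] Triplicate.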
Background: Resazurin is reduced to fluorescent resorufin, in cell work by metabolically active cells.

Data set [2] has as its system Pseudomonas aeruginosa. Put plainly: Bactericidal activity against Pseudomonas aeruginosa INCQS 00099 ATCC 27853 incubated for 24 hrs followed by transfer of microbial suspension to agar plates and measured after 24 hrs post transfer by resazurin dye-based colorimetric analysis. The following applies: INCQS 00099 ATCC 27853, 24 h, read-out: MBC99.9. In kind it is functional. The method, boiled down: (§1)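 For MBC, 10 µL from each clear MIC well was plated on agar and incubated 24 h at 37°C. MBC is the minimum concentration inhibiting 99.9% of growth. […] Triplicate.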

Data set [3] deals with Staphylococcus epidermidis. Put plainly: Antimicrobial activity against Staphylococcus epidermidis INCQS 00016 ATCC 12228 assessed as zone of inhibition at 5 mg/ml after 18 to 24 hrs by disc diffusion method. The following applies: ATCC 12228 INCQS 00016, read-out: IZ. It counts as functional. For orientation: A growth-free zone around the sample is the usual read-out of agar diffusion tests.

The subject of data set [4] is Klebsiella pneumoniae. In words: Antimicrobial activity against Klebsiella pneumoniae INCQS 00083 ATCC 4352 assessed as zone of inhibition at 5 mg/ml after 18 to 24 hrs by disc diffusion method. The following applies: read-out: IZ. It counts as functional.
For data set [5], the system named is Escherichia coli. In words: Ratio of MBC99.9 to MIC for Escherichia coli INCQS 00033 ATCC 25922. In kind it is functional, ATCC 25922 INCQS 00033. The method, boiled down: (§2)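 MBC/MIC ratio from the 24 h, 37°C microdilution MIC and the agar-plating MBC (99.9% growth inhibition). A ratio ≤2 was classed as bactericidal and ≥4 as bacteriostatic.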
For data set [6], the system named is Staphylococcus simulans. Put plainly: Antimicrobial activity against Staphylococcus simulans INCQS 00254 ATCC 27851 assessed as zone of inhibition at 5 mg/ml after 18 to 24 hrs by disc diffusion method. It counts as functional. The following applies: read-out: IZ.
Data set [7] relates to Staphylococcus aureus. Put plainly: Bactericidal activity against Staphylococcus aureus INCQS 00015 ATCC 25923 at 256 ug/ml incubated for 24 hrs followed by transfer of microbial suspension to agar plates and measured after 24 hrs post transfer by resazurin dye-based colorimetric analysis. It counts as functional, organism-based. In a few lines: as §1
Data set [8] has as its system Staphylococcus simulans. In words: Bactericidal activity against Staphylococcus simulans INCQS 00254 ATCC 27851 at 256 ug/ml incubated for 24 hrs followed by transfer of microbial suspension to agar plates and measured after 24 hrs post transfer by resazurin dye-based colorimetric analysis. It counts as functional, organism-based. In a few lines: as §1
For data set [9], the system named is Staphylococcus aureus. In words: Antimicrobial activity against Staphylococcus aureus INCQS 00015 ATCC 25923 at 256 ug/ml after 24 hrs by microdilution assay. In kind it is functional, organism-based.
Data set [10] relates to Pseudomonas aeruginosa. In words: Antimicrobial activity against Pseudomonas aeruginosa INCQS 00099 ATCC 27853 after 24 hrs by microdilution assay. In kind it is functional. The following applies: INCQS 00099 ATCC 27853, 24 h. On the technique in general: Broth dilution looks for growth in wells or tubes with falling amounts of substance.
Data set [11] concerns Pseudomonas aeruginosa. Put plainly: Ratio of MBC99.9 to MIC for Pseudomonas aeruginosa INCQS 00099 ATCC 27853. It counts as functional. In a few lines:
as §2

Data set [12] deals with Staphylococcus aureus. In words: Antimicrobial activity against methicillin-resistant Staphylococcus aureus BMB9393 assessed as zone of inhibition at 5 mg/ml after 18 to 24 hrs by disc diffusion method. In kind it is functional. The following applies: read-out: IZ.
Data set [13] has as its system Pseudomonas aeruginosa. In words: Antimicrobial activity against Pseudomonas aeruginosa INCQS 00099 ATCC 27853 assessed as zone of inhibition at 5 mg/ml after 18 to 24 hrs by disc diffusion method. In kind it is functional. The conditions noted are these: read-out: IZ.
Data set [14] relates to Escherichia coli. Put plainly: Antimicrobial activity against Escherichia coli INCQS 00033 ATCC 25922 assessed as zone of inhibition at 5 mg/ml after 18 to 24 hrs by disc diffusion method. It counts as functional. The following applies: ATCC 25922 INCQS 00033, read-out: IZ.
Data set [15] deals with Staphylococcus simulans. In words: Antimicrobial activity against Staphylococcus simulans INCQS 00254 ATCC 27851 at 256 ug/ml after 24 hrs by microdilution assay. It counts as functional, organism-based.
Data set [16] deals with Staphylococcus aureus. In words: Antimicrobial activity against Staphylococcus aureus INCQS 00015 ATCC 25923 assessed as zone of inhibition at 5 mg/ml after 18 to 24 hrs by disc diffusion method. The conditions noted are these: read-out: IZ. It counts as functional.
Data set [17] has as its system Staphylococcus aureus. Put plainly: Antimicrobial activity against methicillin-resistant Staphylococcus aureus BMB9393 at 256 ug/ml after 24 hrs by microdilution assay. It counts as functional, organism-based.
Data set [18] has as its system Escherichia coli. In words: Bactericidal activity against Escherichia coli INCQS 00033 ATCC 25922 incubated for 24 hrs followed by transfer of microbial suspension to agar plates and measured after 24 hrs post transfer by resazurin dye-based colorimetric analysis. In kind it is functional. The conditions noted are these: ATCC 25922 INCQS 00033, 24 h, read-out: MBC99.9. The method, boiled down:
as §1

The subject of data set [19] is Escherichia coli. In words: Antimicrobial activity against Escherichia coli INCQS 00033 ATCC 25922 after 24 hrs by microdilution assay. It counts as functional. The conditions noted are these: ATCC 25922 INCQS 00033, 24 h.
Data set [20] has as its system Enterococcus faecalis. Put plainly: Antimicrobial activity against Enterococcus faecalis INCQS 00234 ATCC 29212 assessed as zone of inhibition at 5 mg/ml after 18 to 24 hrs by disc diffusion method. It counts as functional. The conditions noted are these: ATCC 29212 INCQS 00234, read-out: IZ.
The nature of data set [21]: Hemolytic activity against human erythrocytes assessed as hemolysis at 200 ug/ml after 3 hrs by spectrophotometric analysis relative to control. In kind it is ADME, cell-based, Erythrocyte. The conditions noted are these: read-out: Activity. In a few lines: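 Erythrocytes collected in citrate tubes, washed three times with PBS pH 7.4 by centrifugation and resuspended in PBS. Incubated with compounds at 200 µg/mL for 3 h at 37°C. Released hemoglobin was read in the supernatant at 545 nm against 1% Triton X-100 (complete lysis) and 1% DMSO (negative control). Below 10% hemolysis was taken as hemocompatible. Three independent experiments.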

The test system of data set [22] is Proteus mirabilis. Put plainly: Antimicrobial activity against Proteus mirabilis INCQS 00095 ATCC 15290 assessed as zone of inhibition at 5 mg/ml after 18 to 24 hrs by disc diffusion method. In kind it is functional. The following applies: read-out: IZ.
Data set [23] has as its system Staphylococcus epidermidis. In words: Bactericidal activity against Staphylococcus epidermidis INCQS 00016 ATCC 12228 at 256 ug/ml incubated for 24 hrs followed by transfer of microbial suspension to agar plates and measured after 24 hrs post transfer by resazurin dye-based colorimetric analysis. The conditions noted are these: ATCC 12228 INCQS 00016. It counts as functional, organism-based. In a few lines: as §1

In data set [24] the test system is Staphylococcus epidermidis. Put plainly: Antimicrobial activity against Staphylococcus epidermidis INCQS 00016 ATCC 12228 at 256 ug/ml after 24 hrs by microdilution assay. It counts as functional, organism-based. The conditions noted are these: ATCC 12228 INCQS 00016.
Data set [25] deals with Staphylococcus epidermidis. In words: Antimicrobial activity against Staphylococcus epidermidis INCQS 00016 ATCC 12228 after 24 hrs by microdilution assay. The conditions noted are these: ATCC 12228 INCQS 00016, 24 h. In kind it is functional.
In data set [26] the test system is Staphylococcus epidermidis. Put plainly: Ratio of MBC99.9 to MIC for Staphylococcus epidermidis INCQS 00016 ATCC 12228. It counts as functional, ATCC 12228 INCQS 00016. The method, boiled down:
as §2

In data set [27] the test system is Staphylococcus epidermidis. Put plainly: Bactericidal activity against Staphylococcus epidermidis INCQS 00016 ATCC 12228 incubated for 24 hrs followed by transfer of microbial suspension to agar plates and measured after 24 hrs post transfer by resazurin dye-based colorimetric analysis. The conditions noted are these: ATCC 12228 INCQS 00016, 24 h, read-out: MBC99.9. It counts as functional. In a few lines:
as §1

With `CO[C@@H]1O[C@H](CNC2=C(Br)C(=O)c3ccccc3C2=O)[C@H]2OC(C)(C)O[C@@H]12`, the outcome in [1], in [7], in data set [8], in data set [9], in [15] and in data set [17] was inactive. Moreover, the outcome in [23] and in data set [24] was inactive. Further, the MBC in [2] is 34 µg/mL (≈ 77.6 µM); in data set [18], 32 µg/mL (≈ 73 µM). Moreover, the zone of inhibition at 5000 µg/mL in [3] is 10 mm; in data set [4] it was 0 mm; in [6] it was 8 mm; in data set [12] it was 0 mm; in data set [13], 13 mm; in data set [14], 16 mm. The zone of inhibition at 5000 µg/mL in data set [16] was 8 mm; in data set [20], 0 mm; in [22], 0 mm. Further, the Ratio in data set [5] and in data set [11] was 1 throughout. In addition, the MIC (as a rule, the least concentration at which growth counts as inhibited) in [10] is 64 µg/mL (≈ 146 µM); in data set [19], 32 µg/mL (≈ 73 µM). For the same compound, the hemolysis at 3 h, 200 ug/ml in [21] is below 10%.
Consider `CO[C@@H]1O[C@H](CNC2=C(Cl)C(=O)c3ccccc3C2=O)[C@H]2OC(C)(C)O[C@@H]12`, for which the result in data set [1], in [7], in data set [8], in data set [9], in [15] and in [17] was inactive. The outcome in [23] and in data set [24] was inactive. The MBC is 32 µg/mL (≈ 81.3 µM) in [2] and 8 µg/mL (≈ 20.3 µM) in data set [18]. The zone of inhibition at 5000 µg/mL in data set [3] came to 9 mm; in [4], 0 mm; in [6], 7 mm; in data set [12], 0 mm; in [13] it was 9 mm; in [14], 10 mm. Further, the zone of inhibition at 5000 µg/mL in [16], in [20] and in data set [22] was 0 mm each time. In addition, the Ratio in data set [5] is listed as 1. Moreover, the MIC in [10] turned out to be 32 µg/mL (≈ 81.3 µM); in data set [19], 8 µg/mL (≈ 20.3 µM). For the same compound, the hemolysis at 3 h, 200 ug/ml in data set [21] is below 10%.
Take `COC(=O)c1c(C)nc(C)c2c1C(=O)C(Br)=C(N)C2=O`: the result in data set [1], in data set [7], in data set [8], in data set [9], in [15] and in data set [17] was inactive. Besides, the MIC in data set [25] was 32 µg/mL (≈ 94.4 µM); in data set [10], 32 µg/mL (≈ 94.4 µM); in data set [19], 8 µg/mL (≈ 23.6 µM). The MBC in data set [2] came out at 32 µg/mL (≈ 94.4 µM); in [27] it was 32 µg/mL (≈ 94.4 µM); in data set [18], 8 µg/mL (≈ 23.6 µM). The zone of inhibition at 5000 µg/mL in [3] was 22 mm; in data set [4] it was 0 mm; in data set [6], 17 mm; in data set [12], 22 mm; in [13], 28 mm; in data set [14] it was 30 mm. Further, the zone of inhibition at 5000 µg/mL in data set [16] was 23 mm; in [20], 0 mm; in [22], 0 mm. Besides, the Ratio in data set [5], in data set [26] and in [11] was 1 in each case. Also, the hemolysis at 3 h, 200 ug/ml in data set [21] lay within 10.1 to 14.4%.
